Data published in PMC4650587 (Cell Research, 2014).
“Also recorded” adds a separate entry of the source. Read-outs that look alike come from different tables or passages of the source. One block for each molecule: values may come before it.

Legend:
AMPK = settings: cited from earlier work
human α1β2γ1 AMPK [1] = molecular target: human α1β2γ1 AMPK (Homo sapiens, UniProt P54619); type: biochemical
[2] = test system: AID-αRIM / core AMPK(α1[395-550]-β2[187-272]-γ1); assay: AlphaScreen interaction between biotinylated core AMPK and His6GST-AID-αRIM; type: binding, human; settings: wild-type AID-αRIM; AMP 0.2 mM, ATP 1 mM
Method in brief: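 Two-protein AlphaScreen pairing 100 nM His6-tagged protein on nickel acceptor beads with 100 nM biotin-tagged protein on streptavidin donor beads. Biotinylated core AMPK (α1[395-550]-β2[187-272]-γ1) was an avitag fusion biotinylated in E. coli by co-expressed BirA with 40 μM biotin. Reactions ran in 50 mM MOPS pH 7.4, 50 mM NaF, 50 mM CHAPS, 0.1 mg/ml BSA, 0.2 mM AMP, 1 mM ATP.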

[3] = molecular target: CBM-KD interaction of AMPK; assay: AlphaScreen interaction between isolated biotin-CBM and His6-KD in trans; type: binding, human
Method in brief: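 Biotin-CBM (β2[75-163] avitag, biotinylated in vivo) was split in two. One half was phosphorylated in trans by CaMKKβ-phosphorylated His6-KD (CBM:KD 50:1, 4 h, RT), then freed of KD by Ni column and size exclusion. 100 nM biotin-CBM on streptavidin donor beads was paired with 100 nM His6-KD on Ni acceptor beads. Buffer: 50 mM MOPS pH 7.4, 50 mM NaF, 50 mM CHAPS, 0.1 mg/ml BSA.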

rat liver AMPK = settings: cited from earlier work
[4] = test system: recombinant, E. coli-expressed AMPK; settings: cited from earlier work
holo-AMPK = assay: AlphaScreen CBM-KD interaction in holo-AMPK; type: binding, human; settings: glycogen 0.5 mg/ml, cyclodextrin 2 mM
human α1β2γ1 AMPK [5] = assay: Radioactive kinase assay; type: biochemical; settings: phosphorylated AMPK; 1 mg/ml glycogen
[6] = molecular target: T1, AMPK γ1(24-327), γ-subunit of the crystallised holo-AMPK (human, UniProt P54619 24-327); assay: crystal structure
T1 sequence (P54619 24-327): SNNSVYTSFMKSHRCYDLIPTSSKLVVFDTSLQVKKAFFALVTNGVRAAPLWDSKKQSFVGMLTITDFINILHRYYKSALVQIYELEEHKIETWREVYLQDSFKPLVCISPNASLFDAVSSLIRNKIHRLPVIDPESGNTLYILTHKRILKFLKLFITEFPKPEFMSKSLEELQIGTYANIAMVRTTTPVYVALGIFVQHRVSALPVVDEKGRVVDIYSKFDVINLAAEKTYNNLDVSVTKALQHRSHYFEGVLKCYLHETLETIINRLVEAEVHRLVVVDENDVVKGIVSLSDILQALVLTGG

[7] = molecular target: T1, AMPK γ1(24-327), γ-subunit of the …; assay: crystal structure; remark: listed apart in the source

Chain of human α1β2γ1 AMPK (Homo sapiens, UniProt P54619) (P54619 24-327, one chain of several): as the sequence (P54619 24-327) above
Chain of human α1β2γ1 AMPK (Homo sapiens, UniProt P54619) (Q13131 20-559 partner, one chain of several): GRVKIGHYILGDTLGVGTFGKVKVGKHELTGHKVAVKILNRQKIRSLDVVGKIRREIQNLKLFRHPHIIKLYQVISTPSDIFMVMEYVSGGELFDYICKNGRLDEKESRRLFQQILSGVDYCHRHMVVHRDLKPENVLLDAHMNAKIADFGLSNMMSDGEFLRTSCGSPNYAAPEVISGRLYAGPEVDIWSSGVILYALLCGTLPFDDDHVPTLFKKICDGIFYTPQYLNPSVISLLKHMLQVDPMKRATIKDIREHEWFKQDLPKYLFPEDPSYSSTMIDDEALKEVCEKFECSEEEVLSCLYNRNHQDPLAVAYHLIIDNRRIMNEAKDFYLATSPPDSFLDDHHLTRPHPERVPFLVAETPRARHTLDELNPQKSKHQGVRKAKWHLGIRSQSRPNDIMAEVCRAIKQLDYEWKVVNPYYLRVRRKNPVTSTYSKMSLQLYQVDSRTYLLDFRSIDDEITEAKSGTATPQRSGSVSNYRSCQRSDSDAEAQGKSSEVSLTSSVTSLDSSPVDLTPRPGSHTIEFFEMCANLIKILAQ

Molecule: N#Cc1c(O)c2c(-c3ccc(-c4ccccc4O)cc3)csc2[nH]c1=O [A769662]
- effect on kinase activity (AMPK): increase kinase activity

- change of luminescence signal, α-γ tagged AMPK (human α1β2γ1 AMPK [1]; 2 μM AMP): doubled the luminescence signal
Molecule: Nc1ncnc2c1ncn2[C@@H]1O[C@H](COP(=O)(O)O)[C@@H](O)[C@H]1O [AMP]
- effect on AID-αRIM / core AMPK interaction signal [2]: increased

- change of luminescence signal, α-γ tagged AMPK (human α1β2γ1 AMPK [1]; 1 mM ATP): decreased the signal by a factor of two
Molecule: Nc1ncnc2c1ncn2[C@@H]1O[C@H](COP(=O)(O)OP(=O)(O)OP(=O)(O)O)[C@@H](O)[C@H]1O [ATP]
- effect on AID-αRIM / core AMPK interaction signal [2]: decreased

Molecule: Cc1ccc(Oc2nc3cc(-c4ccc5c(ccn5C)c4)c(Cl)cc3[nH]2)cc1C(=O)O [compound 991]
- effect on kinase activity (AMPK): increase kinase activity

- effect on AlphaScreen signal of holo-AMPK (CBM-KD) (holo-AMPK; phosphorylated AMPK): smaller decrease
Molecule: OC[C@H]1O[C@@H]2O[C@H]3[C@H](O)[C@@H](O)[C@@H](O[C@H]4[C@H](O)[C@@H](O)[C@@H](O[C@H]5[C@H](O)[C@@H](O)[C@@H](O[C@H]6[C@H](O)[C@@H](O)[C@@H](O[C@H]7[C@H](O)[C@@H](O)[C@@H](O[C@H]8[C@H](O)[C@@H](O)[C@@H](O[C@H]1[C@H](O)[C@H]2O)O[C@@H]8CO)O[C@@H]7CO)O[C@@H]6CO)O[C@@H]5CO)O[C@@H]4CO)O[C@@H]3CO [cyclodextrin, β-cyclodextrin hydrate]
- effect on CBM-KD interaction signal ([3]; non-phosphorylated CBM, cyclodextrin 2 mM): greatly reduced the interaction; also recorded: strongly reduced the interaction
- effect on CBM-KD interaction signal ([3]; phosphorylated CBM, cyclodextrin 2 mM): mildly; also recorded: only weakly reduced the interaction
- effect on activity of immunoprecipitated native rat liver AMPK (rat liver AMPK): more substantially inhibit
- effect on catalytic activity of recombinant AMPK [4]: mildly inhibit

- effect on CBM-KD interaction signal ([3]; phosphorylated and non-phosphorylated CBM, glycogen 0.5 mg/ml): almost abolished this interaction
- effect on AMPK catalytic activity (human α1β2γ1 AMPK [5]): failed to detect an effect
- effect on AlphaScreen signal of holo-AMPK (CBM-KD) (holo-AMPK; non-phosphorylated AMPK): significant (P < 0.01) signal decrease
- effect on AlphaScreen signal of holo-AMPK (CBM-KD) (holo-AMPK; phosphorylated AMPK): smaller decrease
Molecule: glycogen
- effect on activity of immunoprecipitated native rat liver AMPK (rat liver AMPK): more substantially inhibit
- effect on activity of purified rat liver AMPK (rat liver AMPK; purified rat liver AMPK): did not detect an effect
- effect on catalytic activity of recombinant AMPK [4]: mildly inhibit

- binding result [6]: binds
B1: phosphorylated AMPK β2(76-272), β-subunit of the crystallised phosphorylated holo-AMPK (domain or fragment)
chain: ARPTVIRWSEGGKEVFISGSFNNWSTKIPLIKSHNDFVAILDLPEGEHQYKFFVDGQWVHDPSEPVVTSQLGTINNLIHVKKSDFEVFDALKLDSMESSETSCRDLSSSPPGPYGQEMYAFRSEERFKSPPILPPHLLQVILNKDTNISCDPALLPEPNHVMLNHLYALSIKDSVMVLSATHRYKKKYVTTLLYKPI
modifications: phosphoserine at 108 (autophosphorylated)

- binding result [7]: binds
B2: non-phosphorylated AMPK β2(76-272), β-subunit of the crystallised non-phosphorylated holo-AMPK (domain or fragment)
chain: B1 chain
